Results reported in PMC7893122 (Acta Pharmaceutica Sinica. B, 2020).
Values belong to the molecule of their own block, whether it stands above or below them.

Tests used:
[1] = test system: HH signaling pathway (GLI-responsive firefly luciferase reporter); test: Dual luciferase reporter assay; format: cell-based; details: for IC50: read-out: IC50 GLI-luc reporter
BRD4 (BD1) = BRD4 (BD1) (Homo sapiens, UniProt O60885); test: Homogeneous time-resolved fluorescence binding assay, BRD4; details: for IC50: IC50 BRD4 (BD1), mean ± SD from three separate experiments; for fold less potent than compound 2 against BRD4: ratio of IC50 values
hERG channel = hERG channel (Homo sapiens, UniProt Q12809); test: hERG inhibition; format: cell-based
[2] = Pharmacokinetics in Sprague–Dawley rats; format: in vivo; details: rat; for AUC(0-inf) / AUC(0-t) / MRT inf / clearance / half-life / Cmax / Tmax: Sprague-Dawley, plasma; for Vss_obs: i.v. 1 mg/kg
[3] = test system: SMOA1 MB allografts (SMO^W539L); test: SMOA1 MB allograft model; format: in vivo, nude mice; details: 20 mg/kg p.o., bid; Fig. 5A
Method in brief: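 Primary SMOA1 MB allografts from ND2:SMOA1 transgenic mice grafted subcutaneously into nude mice. Dosing started at 100–150 mm3 tumour size: test compound p.o. twice daily, vehicle 0.5% CMC-Na, n ≥ 3 per group. Caliper measurement every 3 days; volume = 0.5 × length × width². Body weight tracked; group means ± SEM.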

SMO wild MB = details: 20 mg/kg p.o., bid; cited from earlier work
endogenous GLI2 = test: Western blot of endogenous GLI2 in light2 cells; format: cell-based; details: 25 at 10 and 100 nmol/L, GDC-0449 100 nmol/L
Method in brief: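 Light2 cells treated with test compound, lysed in LDS sample buffer, and run on SDS-PAGE. Immunoblotting used anti-GLI2 (1:1000), with GAPDH (1:5000) as reference.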

Sequence of hERG channel (Q12809 whole entry): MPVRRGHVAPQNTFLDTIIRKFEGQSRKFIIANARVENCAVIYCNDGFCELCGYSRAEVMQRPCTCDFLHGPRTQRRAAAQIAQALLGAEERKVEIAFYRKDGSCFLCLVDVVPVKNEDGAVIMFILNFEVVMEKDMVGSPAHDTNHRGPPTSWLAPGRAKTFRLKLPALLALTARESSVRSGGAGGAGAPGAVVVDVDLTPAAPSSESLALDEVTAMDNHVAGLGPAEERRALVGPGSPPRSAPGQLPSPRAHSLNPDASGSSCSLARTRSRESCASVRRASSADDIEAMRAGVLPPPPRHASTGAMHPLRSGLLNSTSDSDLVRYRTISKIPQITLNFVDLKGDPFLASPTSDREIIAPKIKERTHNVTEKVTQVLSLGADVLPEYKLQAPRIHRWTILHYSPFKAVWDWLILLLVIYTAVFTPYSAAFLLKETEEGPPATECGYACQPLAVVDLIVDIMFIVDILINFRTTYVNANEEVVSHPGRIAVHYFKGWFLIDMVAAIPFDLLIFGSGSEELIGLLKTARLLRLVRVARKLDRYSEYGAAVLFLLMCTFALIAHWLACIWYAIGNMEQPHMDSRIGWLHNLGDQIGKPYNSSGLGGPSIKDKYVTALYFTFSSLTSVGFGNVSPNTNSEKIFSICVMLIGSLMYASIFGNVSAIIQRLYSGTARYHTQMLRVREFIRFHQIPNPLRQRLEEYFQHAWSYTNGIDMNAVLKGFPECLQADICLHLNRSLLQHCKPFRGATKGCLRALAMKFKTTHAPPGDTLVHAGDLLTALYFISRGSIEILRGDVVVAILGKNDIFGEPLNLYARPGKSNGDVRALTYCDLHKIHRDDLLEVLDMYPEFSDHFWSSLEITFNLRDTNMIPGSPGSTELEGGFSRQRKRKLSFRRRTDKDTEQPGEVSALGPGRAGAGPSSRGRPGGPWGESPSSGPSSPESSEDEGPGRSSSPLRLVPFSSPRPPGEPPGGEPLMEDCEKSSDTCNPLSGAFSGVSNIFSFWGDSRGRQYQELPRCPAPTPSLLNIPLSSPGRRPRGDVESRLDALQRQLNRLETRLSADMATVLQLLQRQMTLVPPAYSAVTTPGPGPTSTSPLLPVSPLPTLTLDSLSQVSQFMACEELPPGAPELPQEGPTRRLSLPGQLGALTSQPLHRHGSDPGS

SMILES: CCS(=O)(=O)Nc1ccc(Oc2ccc(F)cc2F)c(-c2cc(Nc3ccccn3)c(=O)n(C)c2)c1 [Compound 10]
IC50 [1]: > 100 nM
IC50 (BRD4 (BD1)): > 100 nM

SMILES: CCS(=O)(=O)Nc1ccc(Oc2ccc(F)cc2F)c(-c2cc(NS(=O)(=O)CC)c(=O)n(C)c2)c1 [Compound 8]
IC50 [1]: > 100 nM
IC50 (BRD4 (BD1)): 42.8 ± 9.6 nM

SMILES: Cn1cc(-c2cc(N3CCCS3(=O)=O)ccc2Oc2ccc(F)cc2F)c2cc(C(=O)O)[nH]c2c1=O [Compound 26]
IC50 [1]: > 100 nM
IC50 (BRD4 (BD1)): 21 ± 11 nM
fold less potent than compound 2 against BRD4 (BRD4 (BD1)): > 4 fold

SMILES: Cn1cc(-c2cc(N3CCCN(CCN4CCC(CO)C4)S3(=O)=O)ccc2Oc2ccc(F)cc2F)c2cc[nH]c2c1=O (stereo not shown) [Compound 22]
IC50 [1]: > 100 nM

SMILES: CCS(=O)(=O)Nc1ccc(Oc2ccc(F)cc2F)c(-c2cc(Nc3ncc[nH]3)c(=O)n(C)c2)c1 [Compound 9]
IC50 [1]: > 100 nM
IC50 (BRD4 (BD1)): 47.6 ± 2.9 nM

SMILES: CCCC(=O)Nc1cc(-c2cc(NS(=O)(=O)CC)ccc2Oc2ccc(F)cc2F)cn(C)c1=O [Compound 7]
IC50 [1]: > 100 nM
IC50 (BRD4 (BD1)): > 100 nM

SMILES: Cn1cc(-c2cc(N3CCCCS3(=O)=O)ccc2Oc2ccc(F)cc2F)c2cc(C(=O)O)[nH]c2c1=O [Compound 27]
IC50 [1]: > 100 nM
IC50 (BRD4 (BD1)): 14.3 ± 4.52 nM
fold less potent than compound 2 against BRD4 (BRD4 (BD1)): > 4 fold

SMILES: Cn1cc(-c2cc(N3CCCCS3(=O)=O)ccc2N[C@@H]2C[C@@H](CO)[C@@H](O)C2)c2cc[nH]c2c1=O [Compound 39]
IC50 [1]: > 100 nM
IC50 (BRD4 (BD1)): 3.42 ± 0.25 nM

SMILES: CS(=O)(=O)c1ccc(C(=O)Nc2ccc(Cl)c(-c3ccccn3)c2)c(Cl)c1 [GDC-0449, reference compound]
Effect on tumor growth [3]: failed to affect the tumor growth
Tumor growth inhibition in SMO wild MB mice (SMO wild MB): complete tumor growth inhibition
Effect on abundance of endogenous GLI2 proteins (endogenous GLI2): no effect

SMILES: CCS(=O)(=O)Nc1ccc(Oc2ccc(F)cc2F)c(-c2cc(NC(=O)OCCOC)c(=O)n(C)c2)c1 [Compound 6]
IC50 [1]: > 100 nM
IC50 (BRD4 (BD1)): > 100 nM

SMILES: CCS(=O)(=O)Nc1ccc(Oc2ccc(F)cc2F)c(-c2cc(Nc3ccncn3)c(=O)n(C)c2)c1 [Compound 11]
IC50 [1]: > 100 nM
IC50 (BRD4 (BD1)): > 100 nM

SMILES: CN1CCN(CCCNC(=O)c2cc3c(-c4cc(N5CCCS5(=O)=O)ccc4Oc4ccc(F)cc4F)cn(C)c(=O)c3[nH]2)CC1 [Compound 32]
IC50 [1]: > 100 nM
IC50 (BRD4 (BD1)): 0.75 ± 0.07 nM

SMILES: Cc1sc2c(c1C)C(c1ccc(Cl)cc1)=N[C@@H](CC(=O)Nc1ccc(O)cc1)c1nnc(C)n1-2 [OTX-015, reference compound]
IC50 [1]: 0.64 ± 0.02 nM

The remaining molecules from weak to strong by IC50 [1], led by results:

IC50 [1]: 157 ± 1.3 nM
IC50 (BRD4 (BD1)): 27.6 ± 5.7 nM
fold less potent than compound 2 against BRD4 (BRD4 (BD1)): 8 fold
SMILES: CCOC(=O)Nc1cc(-c2cc(NS(=O)(=O)CC)ccc2Oc2ccc(F)cc2F)cn(C)c1=O [Compound 5]

IC50 [1]: 56.1 ± 8.25 nM
IC50 (BRD4 (BD1)): 1.52 ± 0.72 nM
SMILES: CN(C)CCN1CCCN(c2ccc(Oc3ccc(F)cc3F)c(-c3cn(C)c(=O)c4[nH]ccc34)c2)S1(=O)=O [Compound 18]

IC50 [1]: 45.8 ± 19.2 nM
IC50 (BRD4 (BD1)): 0.58 ± 0.1 nM
SMILES: Cn1cc(-c2cc(N3CCCN(CC4(CO)COC4)S3(=O)=O)ccc2Oc2ccc(F)cc2F)c2cc[nH]c2c1=O [Compound 23]

IC50 [1]: 42.8 ± 30.7 nM
IC50 (BRD4 (BD1)): 1.01 ± 0.34 nM
SMILES: CN(CCO)CCN1CCCN(c2ccc(Oc3ccc(F)cc3F)c(-c3cn(C)c(=O)c4[nH]ccc34)c2)S1(=O)=O [Compound 20]

IC50 [1]: 40.6 ± 4.9 nM
IC50 (BRD4 (BD1)): 11.6 ± 1.8 nM
SMILES: CN1C(=O)C(C)(C)Oc2c(-c3cn(C)c(=O)c4[nH]ccc34)cc(S(C)(=O)=O)cc21 [INCB-057643, reference compound]

IC50 [1]: 32.1 ± 7.71 nM
IC50 (BRD4 (BD1)): 18.2 ± 2.7 nM
SMILES: COc1nnc2ccc(N3CCC(c4ccc(OCCN5CCN(C)C(=O)[C@H]5C)cc4)CC3)nn12 [AZD5153 (4), (3R)-4-[2-[4-[1-(3-methoxy-[1,2,4]triazolo[4,3-b]pyridazin-6-yl)-4-piperidyl]phenoxy]ethyl]-1,3-dimethyl-piperazin-2-one, reference compound]

IC50 [1]: 20.5 ± 7.74 nM
IC50 (BRD4 (BD1)): 0.6 ± 0.07 nM
SMILES: Cn1cc(-c2cc(N3CCCC(CO)S3(=O)=O)ccc2Oc2ccc(F)cc2F)c2cc[nH]c2c1=O (stereo not shown) [Compound 13]

IC50 [1]: 17.7 ± 11 nM
IC50 (BRD4 (BD1)): 1.47 ± 0.03 nM
SMILES: Cn1cc(-c2cc(N3CCCN(CCN4CCOCC4)S3(=O)=O)ccc2Oc2ccc(F)cc2F)c2cc[nH]c2c1=O [Compound 19]

IC50 [1]: 5.5 ± 1.3 nM
SMILES: Cc1noc(C)c1-c1cnc2c(-c3ccc(C(=O)O)cc3)cn([C@@H](C)c3ccccn3)c2c1 [PLX51107, reference compound]

IC50 [1]: 3.29 ± 0.14 nM
IC50 (BRD4 (BD1)): 0.25 ± 0.05 nM
SMILES: Cn1cc(-c2cc(N3CCC(CO)S3(=O)=O)ccc2Oc2ccc(F)cc2F)c2cc[nH]c2c1=O (stereo not shown) [Compound 12]

IC50 [1]: 2.46 ± 0.3 nM
IC50 (BRD4 (BD1)): 0.09 ± 0.08 nM
SMILES: Cn1cc(-c2cc(N3CCCCS3(=O)=O)ccc2Oc2ccc(F)cc2F)c2cc(C(N)=O)[nH]c2c1=O [Compound 29]

IC50 [1]: 1.5 ± 0.39 nM
IC50 (BRD4 (BD1)): 0.09 ± 0.04 nM
SMILES: Cn1cc(-c2cc(N3CCCS3(=O)=O)ccc2Oc2ccc(F)cc2F)c2cc(C(N)=O)[nH]c2c1=O [Compound 28]
fold less potent for the HH pathway than against BRD4 ([1]; GLI-luc IC50 vs BRD4 (BD1) IC50): 16 fold
IC50 (hERG channel): > 40000 nM

IC50 [1]: 1.03 ± 0.28 nM
IC50 (BRD4 (BD1)): 2.85 ± 0.5 nM
SMILES: Cn1cc(-c2cc(N3CCCS3(=O)=O)ccc2Oc2ccc3occc3c2)c2cc[nH]c2c1=O [Compound 33]

IC50 [1]: 0.93 ± 0.16 nM
AUC(0-inf) ([2]; iv, 1 mg/kg): 509 ng·h/mL
AUC(0-t) ([2]; iv, 1 mg/kg): 509 ng·h/mL
MRT inf ([2]; iv, 1 mg/kg): 45.6 min
clearance ([2]; iv, 1 mg/kg): 33.2 mL/min/kg
half-life ([2]; iv, 1 mg/kg): 33.6 min
AUC(0-inf) ([2]; po, 3 mg/kg): 473 ng·h/mL
AUC(0-t) ([2]; po, 3 mg/kg): 473 ng·h/mL
Cmax ([2]; po, 3 mg/kg): 474 ng/mL
MRT inf ([2]; po, 3 mg/kg): 75.6 min
Tmax ([2]; po, 3 mg/kg): 30 min
half-life ([2]; po, 3 mg/kg): 57 min
Vss_obs [2]: 1.513 L/kg
IC50 (BRD4 (BD1)): 0.5 ± 0.06 nM
SMILES: Cn1cc(-c2cc(N3CCCS3(=O)=O)ccc2Oc2ccc(F)cc2F)c2c(F)c[nH]c2c1=O [Compound 24]
IC50 (hERG channel): > 40000 nM

IC50 [1]: 0.81 ± 0.24 nM
AUC(0-inf) ([2]; iv, 1 mg/kg): 217 ng·h/mL
AUC(0-t) ([2]; iv, 1 mg/kg): 213 ng·h/mL
MRT inf ([2]; iv, 1 mg/kg): 34.2 min
clearance ([2]; iv, 1 mg/kg): 77.6 mL/min/kg
half-life ([2]; iv, 1 mg/kg): 41.4 min
AUC(0-inf) ([2]; po, 3 mg/kg): 22.1 ng·h/mL
AUC(0-t) ([2]; po, 3 mg/kg): 18.3 ng·h/mL
Cmax ([2]; po, 3 mg/kg): 15.5 ng/mL
MRT inf ([2]; po, 3 mg/kg): 143 min
Tmax ([2]; po, 3 mg/kg): 19.8 min
half-life ([2]; po, 3 mg/kg): 93 min
Vss_obs [2]: 3.512 L/kg
IC50 (BRD4 (BD1)): 0.13 ± 0.005 nM
SMILES: CCNC(=O)c1cc2c(-c3cc(N4CCCCS4(=O)=O)ccc3Oc3ccc(F)cc3F)cn(C)c(=O)c2[nH]1 [Compound 31]
IC50 (hERG channel): 11700 nM

IC50 [1]: 0.41 ± 0.34 nM
AUC(0-inf) ([2]; iv, 1 mg/kg): 1200 ng·h/mL
AUC(0-t) ([2]; iv, 1 mg/kg): 1190 ng·h/mL
MRT inf ([2]; iv, 1 mg/kg): 187 min
clearance ([2]; iv, 1 mg/kg): 17.6 mL/min/kg
half-life ([2]; iv, 1 mg/kg): 164 min
AUC(0-inf) ([2]; po, 3 mg/kg): 2050 ng·h/mL
AUC(0-t) ([2]; po, 3 mg/kg): 2030 ng·h/mL
Cmax ([2]; po, 3 mg/kg): 401 ng/mL
MRT inf ([2]; po, 3 mg/kg): 327 min
Tmax ([2]; po, 3 mg/kg): 165 min
half-life ([2]; po, 3 mg/kg): 200 min
Vss_obs [2]: 2.772 L/kg
IC50 (BRD4 (BD1)): 3.4 ± 0.2 nM
SMILES: CCS(=O)(=O)Nc1ccc(Oc2ccc(F)cc2F)c(-c2cn(C)c(=O)c3[nH]ccc23)c1 [Compound 2, N-(4-(2,4-difluorophenoxy)-3-(6-methyl-7-oxo-6,7-dihydro-1H-pyrrolo[2,3-c]pyridin-4-yl)phenyl)ethanesulfonamide, reference compound]
fold selectivity for the HH pathway against BRD4 (fold less potent against BRD4) ([1]; BRD4 (BD1) IC50 vs GLI-luc IC50): ~10 fold
IC50 (hERG channel): 35500 nM

IC50 [1]: 0.15 ± 0.05 nM
IC50 (BRD4 (BD1)): < 0.16 nM
SMILES: Cc1nnn(C)c1-c1cnc2c3ccc(C(C)(C)O)cc3n([C@H](c3ccccc3)C3CCOCC3)c2c1 [BMS-986158 (1), reference compound]

IC50 [1]: 0.05 ± 0.01 nM
AUC(0-inf) ([2]; iv, 1 mg/kg): 278 ng·h/mL
AUC(0-t) ([2]; iv, 1 mg/kg): 278 ng·h/mL
MRT inf ([2]; iv, 1 mg/kg): 47.6 min
clearance ([2]; iv, 1 mg/kg): 61.5 mL/min/kg
half-life ([2]; iv, 1 mg/kg): 40.8 min
AUC(0-inf) ([2]; po, 3 mg/kg): 9.91 ng·h/mL
AUC(0-t) ([2]; po, 3 mg/kg): 9.91 ng·h/mL
Cmax ([2]; po, 3 mg/kg): 15.2 ng/mL
MRT inf ([2]; po, 3 mg/kg): 53.4 min
Tmax ([2]; po, 3 mg/kg): 15 min
half-life ([2]; po, 3 mg/kg): 81 min
Vss_obs [2]: 2.891 L/kg
IC50 (BRD4 (BD1)): 0.6 ± 0.41 nM
SMILES: CCNC(=O)c1cc2c(-c3cc(N4CCCS4(=O)=O)ccc3Oc3ccc(F)cc3F)cn(C)c(=O)c2[nH]1 [Compound 30]
IC50 (hERG channel): 6400 nM
